Data published in ChEMBL document CHEMBL4251751 (J Med Chem, 2018).
Converted amounts (≈) assume the structure as drawn. The source made the active and inactive calls. No cut-off for these calls is given here.

Tests used:
[1] = biological target: T1, Peroxisome proliferator-activated receptor gamma (Homo sapiens, UniProt P37231); test: Partial agonist activity at human PPARgamma LBD expressed HEK293T cells after 12 to 14 hrs by dual-glo luciferase reporter gene assay
T1 sequence (P37231 whole entry): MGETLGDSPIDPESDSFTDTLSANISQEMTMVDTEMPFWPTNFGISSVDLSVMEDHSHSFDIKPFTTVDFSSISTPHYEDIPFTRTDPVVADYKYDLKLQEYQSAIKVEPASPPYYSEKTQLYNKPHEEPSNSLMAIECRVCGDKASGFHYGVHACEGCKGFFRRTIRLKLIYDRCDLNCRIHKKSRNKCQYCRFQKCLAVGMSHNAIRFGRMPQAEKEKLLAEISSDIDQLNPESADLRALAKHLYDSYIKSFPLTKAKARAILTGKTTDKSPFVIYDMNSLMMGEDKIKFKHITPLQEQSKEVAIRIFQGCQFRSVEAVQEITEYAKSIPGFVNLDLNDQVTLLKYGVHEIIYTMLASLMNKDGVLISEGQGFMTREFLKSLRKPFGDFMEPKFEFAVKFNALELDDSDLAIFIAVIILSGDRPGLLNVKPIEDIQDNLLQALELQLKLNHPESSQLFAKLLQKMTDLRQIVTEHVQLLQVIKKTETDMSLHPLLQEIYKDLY

[2] = biological target: T2, Bifunctional epoxide hydrolase 2 (Homo sapiens, UniProt P34913); test: Inhibition of recombinant human sEH using PHOME as substrate preincubated for 30 mins followed by substrate addition and measured after 30 mins by spectrofluorimetry
T2 sequence (P34913 whole entry): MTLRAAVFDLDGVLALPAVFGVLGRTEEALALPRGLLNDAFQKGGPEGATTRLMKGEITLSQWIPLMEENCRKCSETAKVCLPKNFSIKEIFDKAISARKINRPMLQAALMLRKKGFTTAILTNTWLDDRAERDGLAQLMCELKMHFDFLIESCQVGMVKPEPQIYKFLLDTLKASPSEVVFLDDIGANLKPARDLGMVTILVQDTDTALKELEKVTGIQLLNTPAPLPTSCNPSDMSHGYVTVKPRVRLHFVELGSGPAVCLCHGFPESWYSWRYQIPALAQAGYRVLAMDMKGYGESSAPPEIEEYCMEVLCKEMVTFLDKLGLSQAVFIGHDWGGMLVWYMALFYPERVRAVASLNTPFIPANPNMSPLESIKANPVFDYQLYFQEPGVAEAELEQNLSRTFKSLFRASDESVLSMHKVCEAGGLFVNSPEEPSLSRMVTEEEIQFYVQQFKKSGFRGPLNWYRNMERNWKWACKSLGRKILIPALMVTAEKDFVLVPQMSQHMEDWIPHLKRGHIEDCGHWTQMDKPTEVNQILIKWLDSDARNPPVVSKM

[3] = biological target: T3, Cysteinyl leukotriene receptor 1 (Homo sapiens, UniProt Q9Y271); test: Antagonist potency at human CysLT1R expressed in African green monkey COS7 cells assessed as inhibition of LTD4-induced Ca2+ levels after 60 mins by fura-2/AM-fluorescence based spectrofluorimetry; assay type: functional, cell-based; conditions: read-out: pA2 (converted)
T3 sequence (Q9Y271 whole entry): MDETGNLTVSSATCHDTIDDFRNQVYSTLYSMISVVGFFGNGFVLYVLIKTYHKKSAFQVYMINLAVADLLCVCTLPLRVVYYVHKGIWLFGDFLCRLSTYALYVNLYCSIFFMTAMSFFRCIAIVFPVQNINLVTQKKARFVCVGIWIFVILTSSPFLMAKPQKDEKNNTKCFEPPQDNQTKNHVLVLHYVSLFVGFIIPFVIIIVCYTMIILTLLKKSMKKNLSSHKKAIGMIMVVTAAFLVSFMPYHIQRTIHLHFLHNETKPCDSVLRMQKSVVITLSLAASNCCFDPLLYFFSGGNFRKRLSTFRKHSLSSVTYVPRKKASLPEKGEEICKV

[4] = biological target: T4, Nuclear receptor subfamily 1 group I member 3 (Homo sapiens, UniProt Q14994); test: Agonist activity at human CAR LBD expressed HEK293T cells at 10 uM after 12 to 14 hrs by dual-glo luciferase reporter gene assay; assay type: ADME
T4 sequence (Q14994 whole entry): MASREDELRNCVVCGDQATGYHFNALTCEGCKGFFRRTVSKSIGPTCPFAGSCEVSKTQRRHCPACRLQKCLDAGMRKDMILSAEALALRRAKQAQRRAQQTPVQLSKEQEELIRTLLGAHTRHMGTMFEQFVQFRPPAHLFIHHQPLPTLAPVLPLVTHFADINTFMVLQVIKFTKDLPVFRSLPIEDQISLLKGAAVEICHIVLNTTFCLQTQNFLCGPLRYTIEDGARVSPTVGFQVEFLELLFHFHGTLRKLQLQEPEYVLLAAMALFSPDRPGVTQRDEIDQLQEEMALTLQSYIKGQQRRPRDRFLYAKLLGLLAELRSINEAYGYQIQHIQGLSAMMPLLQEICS

[5] = Aqueous solubility of the compound at 5 mg after 24 hrs by HPLC analysis; assay type: physicochemical; conditions: water
[6] = Lipophilicity, log D of the compound at 30 uM at pH 7.4 by HPLC method; assay type: physicochemical; conditions: buffer
[7] = Metabolic stability in Sprague-Dawley rat liver microsomes assessed as compound remaining at 10 uM in presence of NADPH regenerating system after 4 hrs by HPLC analysis; assay type: ADME, microsome; conditions: read-out: Stability
HepG2 = test: Cytotoxicity against human HepG2 cells at 1 to 100 uM after 48 hrs by WST assay; assay type: cell-based; conditions: hepg2, 48 h
[8] = biological target: T5, Peroxisome proliferator-activated receptor gamma (Mus musculus, UniProt P37238); test: Agonist activity at PPARgamma in mouse 3T3-L1 cells assessed as induction of adipocyte differentiation at 0.3 to 3 uM after 15 days by Oil Red O staining-based assay; assay type: cell-based; conditions: 3t3-l1, 360 h
T5 sequence (P37238 whole entry): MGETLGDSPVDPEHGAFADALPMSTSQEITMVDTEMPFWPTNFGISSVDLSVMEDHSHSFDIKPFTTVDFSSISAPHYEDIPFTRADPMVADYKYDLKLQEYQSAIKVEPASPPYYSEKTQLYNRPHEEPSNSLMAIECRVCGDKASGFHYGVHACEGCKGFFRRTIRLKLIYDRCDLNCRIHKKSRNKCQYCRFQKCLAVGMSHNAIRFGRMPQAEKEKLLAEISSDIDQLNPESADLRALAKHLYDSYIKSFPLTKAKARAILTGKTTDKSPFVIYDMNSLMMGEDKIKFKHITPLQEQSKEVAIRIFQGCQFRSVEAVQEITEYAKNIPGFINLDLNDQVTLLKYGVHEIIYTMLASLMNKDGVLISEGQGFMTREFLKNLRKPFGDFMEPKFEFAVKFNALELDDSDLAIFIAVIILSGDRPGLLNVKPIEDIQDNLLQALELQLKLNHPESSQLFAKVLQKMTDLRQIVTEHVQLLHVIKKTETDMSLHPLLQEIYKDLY

[9] = biological target: T5, Peroxisome proliferator-activated receptor gamma; test: Agonist activity at PPARgamma in mouse 3T3-L1 cells assessed as increase in CD36 mRNA expression at 1 uM after 15 days by quantitative real-time PCR method; assay type: cell-based; conditions: 3t3-l1, 360 h
[10] = Elimination half life in C57BL/6JRj mouse at 10 mg/kg, po by LC-MS/MS analysis; assay type: ADME, organism-based; conditions: in vivo, read-out: beta t1/2 (converted)
Summary of the method: (§1)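 Four healthy wild-type male C57Bl6/J mice received a single oral dose of 10 mg/kg. Plasma concentrations were followed over time to give uptake, bioavailability and terminal half-life. Results are mean±SEM, n=4.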

Mus musculus [11] = test: Activation of PPARgamma in C57BL/6JRj mouse assessed as up-regulation of CD36 expression at 10 mg/kg, po administered as single dose measured at 8 hrs post dose relative to untreated control; assay type: functional, organism-based
Summary of the method: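 Healthy wild-type male C57BL6/J mice were dosed orally at 10 mg/kg or with vehicle. Hepatic transcription of the PPARγ target gene CD36 was assessed in liver against vehicle-treated animals. Mean±SEM, n(vehicle)=2, n(treated)=4.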

Mus musculus [12] = test: Anti-inflammatory activity in zymosan-induced paw edema C57BL/6N mouse model assessed as reduction in paw edema at 10 mg/kg, po via gavage pretreated for 30 mins followed by zymosan injection and measured after 8 hrs post zymosan injection by plethysmometry; assay type: functional, organism-based
Summary of the method: (§2)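 Zymosan was injected intraplantar into one hindpaw of C57BL/6N mice. Test compound or vehicle was given orally at 10 mg/kg 30 min beforehand. Paw edema was measured by plethysmometry at 8 h and 24 h after zymosan, with the contralateral hindpaw as a control.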

Mus musculus [13] = test: Anti-inflammatory activity in zymosan-induced paw edema C57BL/6N mouse model assessed as reduction in paw edema at 10 mg/kg, po via gavage pretreated for 30 mins followed by zymosan injection and measured after 24 hrs post zymosan injection by plethysmometry; assay type: functional, organism-based; summary of the method: as §2
Mus musculus [14] = test: Drug uptake in C57BL/6JRj mouse at 10 mg/kg, po by LC-MS/MS analysis; assay type: ADME, organism-based; conditions: in vivo; summary of the method: as §1
[15] = biological target: T6, Peroxisome proliferator-activated receptor gamma (Mus musculus) (UniProt P37238); test: Agonist activity at PPARgamma in mouse 3T3-L1 cells assessed as increase in CPT1A mRNA expression at 1 uM after 15 days by quantitative real-time PCR method; assay type: cell-based
T6 sequence (whole entry): T5 sequence (P37238 whole entry)

Mus musculus [16] = test: Time at which plasma concentration stays above in-vitro EC50 for partial agonist activity at PPARgamma in C57BL/6JRj mouse at 10 mg/kg, po by LC-MS/MS analysis; assay type: organism-based; conditions: in vivo; summary of the method: as §1
Mus musculus [17] = test: Time at which plasma concentration stays above in-vitro IC50 for sEH in C57BL/6JRj mouse at 10 mg/kg, po by LC-MS/MS analysis; assay type: ADME, organism-based; conditions: in vivo; summary of the method: as §1
Mus musculus [18] = test: Time at which plasma concentration stays above in-vitro pA2 for CysLT1 in C57BL/6JRj mouse at 10 mg/kg, po by LC-MS/MS analysis; assay type: ADME, organism-based; conditions: in vivo; summary of the method: as §1
[19] = biological target: T7, Nuclear receptor subfamily 1 group I member 2 (Homo sapiens, UniProt O75469); test: Agonist activity at human PXR LBD expressed HEK293T cells at 10 uM after 12 to 14 hrs by dual-glo luciferase reporter gene assay; assay type: ADME
T7 sequence (O75469 whole entry): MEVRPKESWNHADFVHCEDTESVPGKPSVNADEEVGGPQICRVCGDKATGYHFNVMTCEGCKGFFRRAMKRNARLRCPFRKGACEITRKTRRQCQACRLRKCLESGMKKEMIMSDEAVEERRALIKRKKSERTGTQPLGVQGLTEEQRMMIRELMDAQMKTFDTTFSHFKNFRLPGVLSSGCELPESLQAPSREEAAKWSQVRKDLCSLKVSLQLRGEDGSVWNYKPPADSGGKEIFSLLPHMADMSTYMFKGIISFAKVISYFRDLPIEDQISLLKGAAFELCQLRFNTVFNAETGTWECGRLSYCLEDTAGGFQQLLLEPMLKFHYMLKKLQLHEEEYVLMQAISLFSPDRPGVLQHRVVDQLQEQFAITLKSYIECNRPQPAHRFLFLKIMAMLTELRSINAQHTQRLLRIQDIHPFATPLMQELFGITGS

Row | SMILES | EC50 [1] | IC50 [2] | Kb [3] | Activity [4] | solubility at 24 h [5] | logD at 30 µM [6] | remaining at 4 h, 10 µM [7] | Activity (Mus musculus [12]) | Activity (Mus musculus [13]) | also measured
1 | COc1cc(C(=O)NS(=O)(=O)c2cc(Cl)cc(Cl)c2)ccc1Cc1cn(C)c2ccc(NC(=O)NC3CCCCC3)cc12 | 740 nM | 550 nM | 6.31 nM | – | – | – | – | – | – | –
2 | COc1cc(C(=O)NS(=O)(=O)c2ccccc2)ccc1Cc1cn(C)c2ccc(NC(=O)NC3CCCCC3)cc12 | – | – | 2 nM | Not Active | 2.1 µg/mL (≈ 3.65 µM) | 1.7 | 65% | inactive | Active | Activity (HepG2): Non-Toxic; Activity [8]: Not Active; Activity [9]: Not Active; half-life [10]: 1.9 h; Activity (Mus musculus [11]): Active; Drug uptake (Mus musculus [14]): Active; Activity [15]: inactive; Time (Mus musculus [16]): 4 h; Time (Mus musculus [17]): 8 h; Time (Mus musculus [18]): 8 h
3 | COc1cc(C(=O)NS(=O)(=O)c2ccccc2C)ccc1Cc1cn(C)c2ccc(NC(=O)OC3CCCC3)cc12 [ZAFIRLUKAST] | 2440 nM | 2000 nM | – | Active | 0.14 µg/mL (≈ 0.243 µM) | 2.47 | 73% | inactive | inactive | Activity [19]: Active
4 | COc1cc(C(=O)NS(=O)(=O)c2ccccc2C)ccc1Cc1cn(C)c2ccc(NC(=O)NC3CCCC3)cc12 | 2490 nM | 590 nM | 0.794 nM | – | – | – | – | – | – | –

Continued, in another order:

Row | EC50 [1] | IC50 [2] | Kb [3] | Activity [4] | solubility at 24 h [5] | logD at 30 µM [6] | remaining at 4 h, 10 µM [7] | SMILES | Activity (Mus musculus [12]) | Activity (Mus musculus [13]) | also measured
5 | 140 nM | 7000 nM | 0.1 nM | – | – | – | – | COc1cc(C(=O)NS(=O)(=O)c2cccc(Cl)c2)ccc1Cc1cn(C)c2ccc(NC(=O)OC3CCCC3)cc12 | – | – | –
6 | 670 nM | 150 nM | 25.1 nM | – | – | – | – | COc1cc(C(=O)NS(=O)(=O)c2ccccc2C)ccc1Cc1cn(C)c2ccc(NC(=O)NC3CCCCC3)cc12 | – | – | –
